According to PMC13065758 (Nature Communications, 2026):

Key:
[1] = Plasma stability assay, mouse plasma; format: in vitro ADME
Method in brief: (§1)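 Test compound was spiked at 10 μM into human or mouse plasma and incubated at 37 °C with shaking for 0, 30 or 120 min. Proteins were precipitated with acetonitrile containing 1 μM chlorpropamide internal standard and removed by centrifugation. Analyte/internal-standard area ratios were measured by LC-MS/MS and expressed as percent remaining versus 0 min.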

[2] = Plasma stability assay, human plasma; format: in vitro ADME
Method in brief: as §1

- remaining at 2 h, 10 μM [1]: 3.13%
- remaining at 2 h, 10 μM [2]: 0.03%
Structure (SMILES): CCN(CC)CCOC(=O)c1ccc(N)cc1 [Procaine]
